Reference: ChEMBL document CHEMBL1121898, “Potential antiestrogens. Synthesis and evaluation of mammary tumor inhibiting activity of 1,2-dialkyl-1,2-bis(3'-hydroxyphenyl)ethanes” (1981)
Activity calls are given as the source filed them.

Experiments:
Rattus norvegicus [1] = organism: Rattus norvegicus; experiment: Progression of DMBA-induced hormone-dependent mammary carcinoma tumors in rats at 4.5 mg; type: functional
[2] = target: T1, Estrogen receptor (Mus musculus) (UniProt O08537+P19785); experiment: Antiestrogenic activity in uterotrophic test in mice at 0 ug; type: functional
Summary of the method: (§1)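 Immature female NMRI mice, 20 days old (14.5 ± 1.2 g), randomly grouped 10 per group. Each received a daily sc injection for 3 days of 0.1 mL olive oil solution containing test compound, together with estrone to stimulate uterine growth. Uteri were removed 24 h after the last injection and weighed. Results are reported as % inhibition of the estrone-stimulated uterine weight gain, mean ± SD.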

Rattus norvegicus [3] = organism: Rattus norvegicus; experiment: Percent unchanged tumor size of DMBA-induced hormone-dependent mammary carcinoma tumors in rats at 4.5 mg; type: functional
Rattus norvegicus [4] = organism: Rattus norvegicus; experiment: Progression of DMBA-induced hormone-dependent mammary carcinoma tumors in ovariectomised rats; type: functional
Summary of the method: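 DMBA-induced, hormone-dependent mammary adenocarcinoma in SD rats, with ovariectomy as the treatment. Rats bearing at least one tumor >140 mm² were placed in groups of ten. Tumors were counted at the start and as new tumors. Responses were scored as complete remission, partial remission (≥50% size reduction), no change or progression, with % change in tumor area and body weight.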

[5] = target: T1, Estrogen receptor (Mus musculus); experiment: Inhibitory activity in mouse uterine weight test at 50 ug; type: functional
Summary of the method: (§2)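 Antiuterotrophic (Dorfman) assay in immature 20-day-old female NMRI mice, groups of 10. Uterine growth was stimulated with estrone (0.1 μg) and the test compound was given alongside it, sc daily for 3 days in 0.1 mL olive oil. Uteri were taken 24 h after the last dose. Uterine weight is reported as means ± SD and inhibition as % of the estrone-stimulated response.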

Rattus norvegicus [6] = organism: Rattus norvegicus; experiment: Complete remission of DMBA-induced hormone-dependent mammary carcinoma tumors in rats at 4.5 mg; type: functional
Summary of the method: (§3)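 Female SD rats bearing DMBA-induced, hormone-dependent mammary adenocarcinoma, with at least one tumor >140 mm², were grouped in tens. Dosing was sc per kg body weight: a single dose daily Monday–Thursday and a double dose Friday. Ovariectomy served as the comparison arm. Complete remission was defined as a tumor no longer palpable. Body weight and tumor area changes were also recorded.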

Rattus norvegicus [7] = organism: Rattus norvegicus; experiment: Complete remission of DMBA-induced hormone-dependent mammary carcinoma tumors in rats at 2.25 mg; type: functional; summary of the method: as §3
[8] = target: T1, Estrogen receptor (Mus musculus); experiment: Estrogenic activity in uterotrophic test in mice at 300 ug; type: functional
Summary of the method: (§4)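 Immature (20-day-old) female NMRI mice, 14.5 ± 1.2 g, randomized into groups of 10. Given the test compound sc daily for 3 days in 0.1 mL olive oil. Uteri removed 24 h after the last injection; uterine weight taken as the read-out, means ± SD. Dose in μg.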

Rattus norvegicus [9] = organism: Rattus norvegicus; experiment: Percent change in DMBA-induced hormone-dependent mammary carcinoma tumor area at 2.25 mg after 28 days; type: functional
Summary of the method: (§5)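 DMBA-induced, hormone-dependent mammary adenocarcinoma in SD rats. Rats bearing at least one tumor >140 mm² were placed in groups of ten. Compound was given sc as a single dose (mg/kg) daily Monday–Thursday and a double dose on Friday. Tumors were counted at the start and as new tumors; responses were scored as complete remission (not palpable), partial remission (≥50% reduction), no change or progression. Tumor area and body weight were recorded as % change.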

[10] = target: T1, Estrogen receptor (Mus musculus); experiment: Inhibitory activity in mouse uterine weight test at 0.1 ug; type: functional; summary of the method: as §2
Rattus norvegicus [11] = organism: Rattus norvegicus; experiment: Percent change in body weight DMBA-induced hormone-dependent mammary carcinoma tumors in rats at 2.25 mg for 7 days; type: functional
[12] = target: T1, Estrogen receptor (Mus musculus); experiment: Antiestrogenic activity in uterotrophic test in mice at 500 ug (experiment 2); type: functional; summary of the method: as §1
[13] = target: T1, Estrogen receptor (Mus musculus); experiment: Antiestrogenic activity in uterotrophic test in mice at 5 ug (experiment 1); type: functional; summary of the method: as §1
Rattus norvegicus [14] = organism: Rattus norvegicus; experiment: Partial remission of DMBA-induced hormone-dependent mammary carcinoma tumors in rats at 1 mg; type: functional; summary of the method: as §5
Rattus norvegicus [15] = organism: Rattus norvegicus; experiment: Percent change in DMBA-induced hormone-dependent mammary carcinoma tumor area at 4 mg after 28 days; type: functional; summary of the method: as §5
Rattus norvegicus [16] = organism: Rattus norvegicus; experiment: Initial tumor number of DMBA-induced hormone-dependent mammary carcinoma in rats at 4 mg; type: functional; summary of the method: as §5
[17] = target: T1, Estrogen receptor (Mus musculus); experiment: Inhibitory activity in mouse uterine weight test at 5 ug (experiment 1); type: functional; summary of the method: as §2
[18] = target: T1, Estrogen receptor (Mus musculus); experiment: Antiestrogenic activity in uterotrophic test in mice at 2.5 ug (experiment 1)
Rattus norvegicus [19] = organism: Rattus norvegicus; experiment: Partial remission of DMBA-induced hormone-dependent mammary carcinoma tumors in rats at 2 mg; type: functional; summary of the method: as §5
[20] = target: T1, Estrogen receptor (Mus musculus); experiment: Inhibitory activity in mouse uterine weight test at 50 ug (experiment 2); type: functional; summary of the method: as §2
[21] = target: T1, Estrogen receptor (Mus musculus); experiment: Inhibitory activity in mouse uterine weight test at 25 ug (experiment 2); type: functional; summary of the method: as §2
Rattus norvegicus [22] = organism: Rattus norvegicus; experiment: Percent change in body weight DMBA-induced hormone-dependent mammary carcinoma tumors in rats at 4 mg for 7 days; type: functional
Rattus norvegicus [23] = organism: Rattus norvegicus; experiment: Progression of DMBA-induced hormone-dependent mammary carcinoma tumors in rats at 2 mg; type: functional
Mus musculus = organism: Mus musculus; experiment: Vaginal cornification test in mice at 5 ug; predominant cellular component leucocytes (diestrus); type: functional, organism-based
Summary of the method: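 Female NMRI mice (~15 g) were ovariectomized; castration was confirmed at 10 days by leucocyte smears. Mice were primed with estradiol 3-benzoate 0.2 μg, and only responders showing estrus were kept. Groups of three received sc test compound in 0.1 mL olive oil daily for 3 days. Saline vaginal smears were taken 6, 24, 30, 48 and 54 h after the last dose and scored by Allen-Doisy.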

MCF7 = experiment: Inhibition of estrogen receptor positive MCF-7 cell proliferation as cell number after 10 days at 10e-7 M with 10e-7 M 17-beta-estradiol; type: functional, Homo sapiens
Summary of the method: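 MCF-7 cells were grown in McCoy's 5a medium with fetal bovine serum stripped by DCC (0.5 h, 45 °C). Compounds were dissolved in ethanol (final ≤0.5%) and diluted in complete medium. Cells were seeded at 5×10^4 cells/plate. On day 10, three replicate plates per group were counted by Coulter counter, three counts per plate. Percent T/C = test/control. In a retest, compounds were given at 10^-7 M with 17β-estradiol at 10^-7 or 10^-8 M.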

Rattus norvegicus [24] = organism: Rattus norvegicus; experiment: Partial remission of DMBA-induced hormone-dependent mammary carcinoma tumors in rats at 4 mg; type: functional; summary of the method: as §5
Rattus norvegicus [25] = organism: Rattus norvegicus; experiment: Final number of DMBA-induced hormone-dependent mammary carcinoma tumors in rats at 4 mg; type: functional
Summary of the method: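 Sprague-Dawley rats carrying DMBA-induced, hormone-dependent mammary adenocarcinoma, at least one tumor >140 mm², were placed in groups of ten. Compounds were given sc, with doses in mg/kg: a single daily dose Monday to Thursday and a double dose on Friday. Ovariectomy served as a comparator group. New tumors arising during the test were counted.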

[26] = target: T1, Estrogen receptor (Mus musculus); experiment: Estrogenic activity in uterotrophic test in mice at 0.8 ug (experiment 1); type: functional
Summary of the method: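 Uterine growth stimulation in immature female NMRI mice, 20 days old (14.5 ± 1.2 g), 10 per group. Test compound in 0.1 mL olive oil was given sc daily for 3 days. Uteri were excised 24 h after the final injection and weighed. Effect is reported as mean ± SD.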

[27] = target: T1, Estrogen receptor (Mus musculus); experiment: Estrogenic activity in uterotrophic test in mice at 8 ug (experiment 1); type: functional; summary of the method: as §4
[28] = target: T1, Estrogen receptor (Mus musculus); experiment: Antiestrogenic activity in uterotrophic test in mice at 50 ug (experiment 2); type: functional; summary of the method: as §1
Rattus norvegicus [29] = organism: Rattus norvegicus; experiment: Percent change in DMBA-induced hormone-dependent mammary carcinoma tumor area at 2 mg after 28 days; type: functional; summary of the method: as §5
Rattus norvegicus [30] = organism: Rattus norvegicus; experiment: Complete remission of DMBA-induced hormone-dependent mammary carcinoma tumors in rats at 2 mg; type: functional; summary of the method: as §3

T1 sequence (O08537 whole entry, looked up): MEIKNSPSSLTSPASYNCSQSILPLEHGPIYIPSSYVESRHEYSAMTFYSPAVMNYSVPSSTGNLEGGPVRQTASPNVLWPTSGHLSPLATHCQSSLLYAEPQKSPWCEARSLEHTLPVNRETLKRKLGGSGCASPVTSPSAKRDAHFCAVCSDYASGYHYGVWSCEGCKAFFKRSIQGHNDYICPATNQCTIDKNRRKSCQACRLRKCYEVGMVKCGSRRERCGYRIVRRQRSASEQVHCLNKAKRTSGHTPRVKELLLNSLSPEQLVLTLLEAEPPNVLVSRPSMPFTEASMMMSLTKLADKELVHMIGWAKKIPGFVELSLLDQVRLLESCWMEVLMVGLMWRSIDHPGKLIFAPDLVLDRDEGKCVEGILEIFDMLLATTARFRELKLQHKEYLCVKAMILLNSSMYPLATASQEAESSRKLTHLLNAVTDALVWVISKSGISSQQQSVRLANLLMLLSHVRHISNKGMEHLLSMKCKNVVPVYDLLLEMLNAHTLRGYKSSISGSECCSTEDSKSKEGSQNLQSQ
T1 sequence (P19785 whole entry, looked up): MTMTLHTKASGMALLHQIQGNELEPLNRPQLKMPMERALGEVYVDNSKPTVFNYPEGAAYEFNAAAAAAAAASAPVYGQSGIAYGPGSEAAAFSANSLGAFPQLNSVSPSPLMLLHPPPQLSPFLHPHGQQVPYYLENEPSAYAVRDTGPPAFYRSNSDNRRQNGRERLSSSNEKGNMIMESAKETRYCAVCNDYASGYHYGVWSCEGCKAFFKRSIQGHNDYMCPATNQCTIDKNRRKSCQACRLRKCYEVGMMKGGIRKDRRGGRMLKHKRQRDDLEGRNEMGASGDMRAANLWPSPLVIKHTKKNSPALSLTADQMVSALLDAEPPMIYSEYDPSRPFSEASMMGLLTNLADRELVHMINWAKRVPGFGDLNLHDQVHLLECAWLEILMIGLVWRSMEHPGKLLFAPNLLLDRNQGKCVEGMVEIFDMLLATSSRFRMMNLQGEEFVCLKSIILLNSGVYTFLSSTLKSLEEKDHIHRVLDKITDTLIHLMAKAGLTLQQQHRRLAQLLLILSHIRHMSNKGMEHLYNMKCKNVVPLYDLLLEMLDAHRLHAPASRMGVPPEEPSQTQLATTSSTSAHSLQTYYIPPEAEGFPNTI

Compound: CCCC(c1cccc(O)c1)C(CCC)c1cccc(O)c1 (configuration not stated)
- Tumors (Rattus norvegicus [1]): 36%
- Effect [2]: 9.9
- Tumors (Rattus norvegicus [3]): 27%
- Tumors (Rattus norvegicus [4]): 0%
- inhibition [5]: 43%
- Tumors (Rattus norvegicus [6]): 23%
- Tumors (Rattus norvegicus [7]): 25%
- Effect [8]: 28.4
- Change (Rattus norvegicus [9]): 271%
- inhibition [10]: 5%
- Change (Rattus norvegicus [11]): 0.4%

Compound: CCC(c1cccc(O)c1)C(CC)c1cccc(O)c1 (stereo in doubt; 20)
- Effect [12]: 30.9
- Effect [13]: 23.5
- Tumors (Rattus norvegicus [14]): 15%
- Change (Rattus norvegicus [15]): -75%
- No. of tumors (Rattus norvegicus [16]): 37
- inhibition [17]: 53%
- % inhibition [18]: 27%
- Tumors (Rattus norvegicus [19]): 30%
- inhibition [20]: 47%
- inhibition [21]: 48%
- Change (Rattus norvegicus [22]): -5.3%
- Tumors (Rattus norvegicus [23]): 21%
- Activity (Mus musculus): inactive
- Cell number (MCF7): 5600
- Tumors (Rattus norvegicus [24]): 25%
- No. of tumors (Rattus norvegicus [25]): 11
- Effect [26]: 11.8
- Effect [27]: 14.4
- Effect [28]: 28.3
- Change (Rattus norvegicus [29]): 11%
- Tumors (Rattus norvegicus [30]): 19%
